Laboratory results published in ChEMBL document CHEMBL1932994, “Structure-activity relationship studies of S1P agonists with a dihydronaphthalene scaffold” (Bioorg Med Chem Lett, 2012).

Key:
Mus musculus [1] = test: Immunomodulatory activity in po dosed mouse assessed as reduction in peripheral lymphocyte count measured after 4 hrs; assay type: functional
Method in brief: (§1)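 Mice dosed orally over a dose titration; peripheral blood lymphocytes counted 4 h or 24 h after dosing. Each point is the mean % decrease versus vehicle controls (n = 5 per group, treated and control). ED₅₀ (mg/kg) derived from the titration.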

[2] = target: Sphingosine 1-phosphate receptor 1 (Homo sapiens, UniProt P21453); test: Agonist activity at human S1P1 receptor expressed in CHO cells assessed as induction of intracellular calcium level; assay type: functional, cell-based
Sphingosine 1-phosphate receptor 1, sequence (P21453 whole entry): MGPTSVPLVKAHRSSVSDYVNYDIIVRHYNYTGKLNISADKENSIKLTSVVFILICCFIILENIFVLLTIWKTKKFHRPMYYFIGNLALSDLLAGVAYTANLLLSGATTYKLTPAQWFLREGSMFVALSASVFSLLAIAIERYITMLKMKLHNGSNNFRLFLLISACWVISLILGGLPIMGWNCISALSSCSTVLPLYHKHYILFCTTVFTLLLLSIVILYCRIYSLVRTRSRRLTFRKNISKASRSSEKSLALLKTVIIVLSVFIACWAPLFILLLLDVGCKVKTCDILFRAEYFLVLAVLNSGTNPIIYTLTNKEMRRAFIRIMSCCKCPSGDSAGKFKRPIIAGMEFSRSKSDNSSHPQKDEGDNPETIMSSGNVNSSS
Method in brief: (§2)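 Intracellular Ca²⁺ rise measured in CHO cells stably expressing human S1P₁ or S1P₃ receptor; EC₅₀ (nM) determined. Some values are the average of two assays.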

[3] = target: Sphingosine 1-phosphate receptor 3 (Homo sapiens, UniProt Q99500); test: Agonist activity at human S1P3 receptor expressed in CHO cells assessed as induction of intracellular calcium level; assay type: functional, cell-based; method in brief: as §2
Sphingosine 1-phosphate receptor 3, sequence (Q99500 whole entry): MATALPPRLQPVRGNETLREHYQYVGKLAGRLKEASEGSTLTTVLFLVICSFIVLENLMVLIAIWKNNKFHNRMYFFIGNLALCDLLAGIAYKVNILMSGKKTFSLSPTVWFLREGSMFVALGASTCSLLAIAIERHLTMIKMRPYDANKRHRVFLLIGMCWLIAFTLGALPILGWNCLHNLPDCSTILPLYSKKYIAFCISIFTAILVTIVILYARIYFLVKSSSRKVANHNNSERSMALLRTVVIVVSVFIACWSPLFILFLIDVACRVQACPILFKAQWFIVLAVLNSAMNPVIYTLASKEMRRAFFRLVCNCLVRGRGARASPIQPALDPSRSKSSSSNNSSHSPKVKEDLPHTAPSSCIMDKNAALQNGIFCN

[4] = Tmax in rat at 1 mg/kg, po; assay type: ADME, organism-based; design: dose 1 mg/kg, route oral; details: in vivo
[5] = Oral bioavailability in rat at 1 mg/kg; assay type: ADME, organism-based; details: in vivo
[6] = AUC (0 to infinity) in rat at 1 mg/kg, po; assay type: ADME, organism-based; design: time infinity, dose 1 mg/kg, route oral; details: plasma
[7] = Half life in rat at 1 mg/kg, po; assay type: ADME, organism-based; design: dose 1 mg/kg, route oral; details: in vivo
Plasma = test: Plasma concentration in rat at 1 mg/kg, po; assay type: ADME, organism-based; design: dose 1 mg/kg, route oral; details: in vivo
Mus musculus [8] = test: Immunomodulatory activity in po dosed mouse assessed as reduction in peripheral lymphocyte count measured after 24 hrs; assay type: functional; method in brief: as §1
[9] = Cmax in rat at 1 mg/kg, po; assay type: ADME, organism-based; design: dose 1 mg/kg, route oral; details: in vivo
[10] = Half life in rat at 1 mg/kg, iv; assay type: ADME, organism-based; design: dose 1 mg/kg, route intravenous; details: in vivo
[11] = Volume of distribution at steady state in rat at 1 mg/kg, iv; assay type: ADME, organism-based; design: dose 1 mg/kg, route intravenous; details: in vivo, read-out: Vdss
[12] = AUC (0 to infinity) in rat at 1 mg/kg, iv; assay type: ADME, organism-based; design: time infinity, dose 1 mg/kg, route intravenous; details: plasma
[13] = Total clearance in rat at 1 mg/kg, iv; assay type: ADME, organism-based; design: dose 1 mg/kg, route intravenous; details: in vivo
CHO = test: Selectivity ratio of EC50 for human S1P3 receptor expressed in CHO cells to EC50 for S1P1 receptor expressed in CHO cells; assay type: cell-based
Method in brief: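 Ratio of EC₅₀ values from intracellular Ca²⁺ stimulation assays in CHO cells stably expressing human S1P₃ versus human S1P₁.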

[14] = AUC (0 to infinity) in rat at 1 mg/kg, iv measured up to 24 hrs; assay type: ADME, organism-based; design: time infinity, dose 1 mg/kg, route intravenous; details: plasma
[15] = AUC (0 to infinity) in rat at 1 mg/kg, po measured up to 24 hrs; assay type: ADME, organism-based; design: time infinity, dose 1 mg/kg, route oral; details: plasma
[16] = Oral bioavailability in rat at 1 mg/kg measured up to 24 hrs; assay type: ADME, organism-based; details: in vivo

| EC50 [2] [nM] | EC50 [3] [nM] | Compound | ED50 (Mus musculus [1]) [mg/kg] | ED50 (Mus musculus [8]) [mg/kg] | further results |
| --- | --- | --- | --- | --- | --- |
| 3 | 5000 | CC1=C(CN2CC(C(=O)O)C2)CCc2cc(OCCCc3ccccc3)ccc21.Cl | 0.4 | – | – |
| – | – | CC1=C(CN2CC(C(=O)O)C2)CCc2cc(OCCCCc3ccccc3)ccc21 | – | – | Tmax [4]: 4.7 h; bioavailability [5]: 85%; AUC(0-inf) [6]: 3800 ng·h/mL; half-life [7]: 17 h; Cp (Plasma): 53 ng/mL |
| 0.6 | 22000 | CC1=C(CN2CC(C(=O)O)C2)CCc2cc(OCCC(C)c3ccccc3)ccc21.Cl (racemic) | > 0.3 | – | – |
| 2.7 | 2900 | CC1=C(CN2CC(C(=O)O)C2)CCc2cc(OCCCc3ccccc3F)ccc21.Cl | 0.13 | 0.75 | – |
| 20 | > 30000 | CC1=C(CN2CC(C(=O)O)C2)CCc2cc(OCC(C)(C)Cc3ccccc3)ccc21 | – | – | – |
| 0.84 | 3200 | CC1=C(CN2CC(C(=O)O)C2)CCc2cc(OCCCc3ccc(F)cc3)ccc21.Cl | 0.055 | 0.25 | Cmax [9]: 159 ng/mL; Tmax [4]: 4.7 h; half-life [10]: 21 h; bioavailability [5]: 106%; AUC(0-inf) [6]: 5700 ng·h/mL; half-life [7]: 24 h; Cp (Plasma): 88 ng/mL; Vd [11]: 5.3 L/kg; AUC(0-inf) [12]: 5400 ng·h/mL; clearance [13]: 3.2 mL/min/kg |
| 0.85 | 11000 | CC1=C(CN2CC(C(=O)O)C2)CCc2cc(OC[C@H](C)Cc3ccc(F)cc3)ccc21.Cl | – | 0.55 | – |
| 20 | 14000 | CC1=C(CN2CC(C(=O)O)C2)CCc2cc(OC(C)CCc3ccccc3)ccc21 (stereo unspecified) | – | – | – |
| 0.55 | 8200 | CC1=C(CN2CC(C(=O)O)C2)CCc2cc(OC[C@@H](C)Cc3ccc(Cl)cc3)ccc21.Cl | – | 0.095 | Cmax [9]: 184 ng/mL; Tmax [4]: 4.7 h; Ratio EC50 (CHO): 15000; half-life [10]: 27 h; bioavailability [5]: 62%; AUC(0-inf) [6]: 5500 ng·h/mL; half-life [7]: 20 h; Cp (Plasma): 87 ng/mL; Vd [11]: 3.9 L/kg; AUC(0-inf) [12]: 9000 ng·h/mL; clearance [13]: 2 mL/min/kg |
| 0.66 | 20800 | CC1=C(CN2CC(C(=O)O)C2)CCc2cc(OCC(C)Cc3ccccc3)ccc21.Cl (racemic) | 0.19 | – | – |
| 1.1 | 29300 | CC[C@H](COc1ccc2c(c1)CCC(CN1CC(C(=O)O)C1)=C2C)Cc1ccc(F)cc1.Cl | – | 0.77 | – |
| 0.37 | 9450 | CC1=C(CN2CC(C(=O)O)C2)CCc2cc(OC[C@@H](C)Cc3ccc(F)cc3)ccc21.Cl | – | 0.22 | Cmax [9]: 103 ng/mL; Tmax [4]: 4.7 h; AUC(0-inf) [14]: 2600 ng·h/mL; half-life [10]: 19 h; half-life [7]: 57 h; Cp (Plasma): 69 ng/mL; Vd [11]: 5.7 L/kg; AUC(0-inf) [15]: 2000 ng·h/mL; clearance [13]: 4 mL/min/kg; bioavailability [16]: 75% |
| 4 | 3900 | CC1=C(CN2CC(C(=O)O)C2)CCc2cc(OCCCc3cccc(F)c3)ccc21.Cl | 0.15 | 0.69 | – |
| 4.5 | > 30000 | CC1=C(CN2CC(C(=O)O)C2)CCc2cc(OC[C@H](Cc3ccc(F)cc3)C(C)C)ccc21.Cl | – | 0.68 | – |
